From ChEMBL document CHEMBL2401654, “Synthesis, characterization, and biological assessment of the four stereoisomers of the H(3) receptor antagonist 5-fluoro-2-methyl-N-[2-methyl-4-(2-methyl[1,3']bipyrrolidinyl-1'-yl)phenyl]benzamide” (Bioorg Med Chem Lett, 2013)

Experiments:
[1] = Distribution coefficient, log D of the compound; type: physicochemical; settings: octanol/water
[2] = Drug metabolism in human liver microsomes at 5 uM after 20 mins; type: ADME, Microsome; settings: read-out: Drug metabolism
Method in brief: (§1)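 Substrate at 5 µM incubated at 37 °C for 20 min with in-house liver microsome preparations (human, mouse or rat). Reported as the percentage of parent compound metabolized.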

Cytochrome P450 1A2 = biological target: T1, Cytochrome P450 1A2 (Homo sapiens, UniProt P05177); assay: Inhibition of CYP1A2 (unknown origin); type: ADME
T1 sequence (P05177 whole entry): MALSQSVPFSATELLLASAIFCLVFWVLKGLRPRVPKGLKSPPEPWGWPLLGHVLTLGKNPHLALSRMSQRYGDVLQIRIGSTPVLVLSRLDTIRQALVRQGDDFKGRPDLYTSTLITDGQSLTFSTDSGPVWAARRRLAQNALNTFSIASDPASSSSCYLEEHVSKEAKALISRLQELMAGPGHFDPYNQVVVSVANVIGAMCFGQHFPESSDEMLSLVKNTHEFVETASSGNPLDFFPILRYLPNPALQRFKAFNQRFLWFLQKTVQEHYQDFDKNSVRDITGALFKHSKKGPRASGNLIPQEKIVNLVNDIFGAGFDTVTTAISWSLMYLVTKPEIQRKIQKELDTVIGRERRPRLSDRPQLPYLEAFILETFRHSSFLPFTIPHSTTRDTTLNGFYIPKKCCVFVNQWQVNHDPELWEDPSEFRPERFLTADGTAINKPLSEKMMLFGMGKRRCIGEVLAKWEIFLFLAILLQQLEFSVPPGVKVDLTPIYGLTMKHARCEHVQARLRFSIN

[3] = Tmax in C57BL/6 mouse plasma at 10 mg/kg, po; type: ADME, organism-based; design: dose 10 mg/kg, route oral
Method in brief: (§2)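 Male C57BL/6 mice were dosed orally at 10 mg/kg, formulated at 1 mg/mL in 5% DMSO/0.5% MC/0.2% tween 80. Plasma and brain were sampled for PK parameters. Brain to plasma ratio was based on AUC0-24.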

[4] = Half life in C57BL/6 mouse brain at 2 mg/kg, iv; type: ADME, organism-based; design: dose 2 mg/kg, route intravenous
Method in brief: (§3)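 Male C57BL/6 mice received a single intravenous dose of 2 mg/kg, formulated at 1 mg/mL in 50% 1-methyl-2-pyrrolidinone in saline. Plasma and brain concentrations were followed to derive PK parameters. Brain to plasma ratio was calculated from AUC.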

[5] = Half life in C57BL/6 mouse plasma at 10 mg/kg, po; type: ADME, organism-based; design: dose 10 mg/kg, route oral; method in brief: as §2
[6] = Ratio of AUC (0 to 24 hrs) in C57BL/6 mouse brain to AUC (0 to 24 hrs) in C57BL/6 mouse plasma at 2 mg/kg, iv; type: ADME, organism-based; design: dose 2 mg/kg, route intravenous; settings: read-out: Ratio AUC
Method in brief: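 Male C57BL/6 mice were given a single intravenous dose of 2 mg/kg, formulated at 1 mg/mL in 50% 1-methyl-2-pyrrolidinone in saline. Plasma and brain exposure profiles were collected, and the brain-to-plasma ratio was derived from the AUC values of the two tissues.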

Cytochrome P450 2C19 = Cytochrome P450 2C19 (Homo sapiens, UniProt P33261); assay: Inhibition of CYP2C19 (unknown origin); type: ADME
[7] = Cmax in C57BL/6 mouse plasma at 2 mg/kg, iv; type: ADME, organism-based; design: dose 2 mg/kg, route intravenous; method in brief: as §3
Salmonella typhimurium = assay: Mutagenic activity in Salmonella typhimurium by Ames test; type: toxicity, organism-based; settings: salmonella enterica subsp. enterica serovar typhimurium
[8] = AUC (0 to infinity) in C57BL/6 mouse plasma at 2 mg/kg, iv; type: ADME, organism-based; design: time infinity, dose 2 mg/kg, route intravenous; method in brief: as §3
Cytochrome P450 2B6 = biological target: T2, Cytochrome P450 2B6 (Homo sapiens, UniProt P20813); assay: Inhibition of CYP2B6 (unknown origin); type: ADME
T2 sequence (P20813 whole entry): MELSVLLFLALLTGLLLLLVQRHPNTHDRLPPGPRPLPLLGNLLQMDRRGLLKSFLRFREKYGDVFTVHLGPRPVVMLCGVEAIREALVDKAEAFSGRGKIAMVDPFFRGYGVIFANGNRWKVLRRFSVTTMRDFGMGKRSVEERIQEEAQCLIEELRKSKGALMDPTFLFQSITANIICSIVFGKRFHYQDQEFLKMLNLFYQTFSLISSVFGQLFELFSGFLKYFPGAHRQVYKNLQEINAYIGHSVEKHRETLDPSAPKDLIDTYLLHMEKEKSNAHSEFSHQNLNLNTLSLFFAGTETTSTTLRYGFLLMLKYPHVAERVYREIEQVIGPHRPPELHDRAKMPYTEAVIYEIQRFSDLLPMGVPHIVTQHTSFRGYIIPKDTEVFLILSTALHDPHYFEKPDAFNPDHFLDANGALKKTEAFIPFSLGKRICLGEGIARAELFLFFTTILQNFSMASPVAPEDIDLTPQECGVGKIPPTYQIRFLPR

[9] = Cmax in C57BL/6 mouse brain at 2 mg/kg, iv; type: ADME, organism-based; design: dose 2 mg/kg, route intravenous; method in brief: as §3
Cytochrome P450 3A4 = Cytochrome P450 3A4 (Homo sapiens, UniProt P08684); assay: Inhibition of CYP3A4 (unknown origin); type: ADME
hERG (KCNH2) = hERG (KCNH2) (Homo sapiens, UniProt Q12809); assay: Inhibition of human ERG transfected in CHO cells at 10 uM by patch clamp assay relative to control; type: cell-based; settings: CHO cells transfected with human ERG
Method in brief: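 Whole-cell patch clamp on CHO cells stably transfected with the human ERG gene.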

[10] = Drug metabolism in rat liver microsomes at 5 uM after 20 mins; type: ADME, Microsome; settings: read-out: Drug metabolism; method in brief: as §1
Histamine H3 receptor = Histamine H3 receptor (Rattus norvegicus, UniProt Q9QYN8); assay: Displacement of [3H]N-alpha-methylhistamine from recombinant rat histamine H3 receptor transfected in CHO cell membranes after 1 hr by scintillation counting analysis; design: species or system Membrane
Method in brief: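 Radioligand displacement of [3H]N-α-methylhistamine using membranes from CHO cells stably transfected with recombinant human or rat H3 receptor. Ki is presented as a range of multiple experiments (n ≥ 3).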

Mus musculus [11] = assay: Toxicity in mouse assessed as increase in tail pinch at => 10 mg/kg, po; type: organism-based; design: dose 10 mg/kg, route oral; settings: in vivo
Method in brief: (§4)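 Behavioral safety study in mice given single oral doses of 3, 10 and 30 mg/kg. Tremors, tail pinch response, body temperature, pupil size and body weight were scored at 2 and 6 h post dose. Clinical signs were observed over one week after dosing.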

[12] = Genotoxicity in micronucleus (unknown origin)
Mus musculus [13] = assay: Toxicity in mouse assessed as appearance of tremor at 30 mg/kg, po measured at 2 hrs; type: organism-based; design: dose 30 mg/kg, route oral; settings: in vivo; method in brief: as §4
[14] = Cmax in C57BL/6 mouse brain at 10 mg/kg, po; type: ADME, organism-based; design: dose 10 mg/kg, route oral; method in brief: as §2
[15] = Clearance in C57BL/6 mouse at 2 mg/kg, iv; type: ADME, organism-based; design: dose 2 mg/kg, route intravenous; settings: in vivo; method in brief: as §3
[16] = Tmax in C57BL/6 mouse brain at 2 mg/kg, iv; type: ADME, organism-based; design: dose 2 mg/kg, route intravenous; method in brief: as §3
[17] = Tmax in C57BL/6 mouse brain at 10 mg/kg, po; type: ADME, organism-based; design: dose 10 mg/kg, route oral; method in brief: as §2

Sequence of hERG (KCNH2) (Q12809 whole entry): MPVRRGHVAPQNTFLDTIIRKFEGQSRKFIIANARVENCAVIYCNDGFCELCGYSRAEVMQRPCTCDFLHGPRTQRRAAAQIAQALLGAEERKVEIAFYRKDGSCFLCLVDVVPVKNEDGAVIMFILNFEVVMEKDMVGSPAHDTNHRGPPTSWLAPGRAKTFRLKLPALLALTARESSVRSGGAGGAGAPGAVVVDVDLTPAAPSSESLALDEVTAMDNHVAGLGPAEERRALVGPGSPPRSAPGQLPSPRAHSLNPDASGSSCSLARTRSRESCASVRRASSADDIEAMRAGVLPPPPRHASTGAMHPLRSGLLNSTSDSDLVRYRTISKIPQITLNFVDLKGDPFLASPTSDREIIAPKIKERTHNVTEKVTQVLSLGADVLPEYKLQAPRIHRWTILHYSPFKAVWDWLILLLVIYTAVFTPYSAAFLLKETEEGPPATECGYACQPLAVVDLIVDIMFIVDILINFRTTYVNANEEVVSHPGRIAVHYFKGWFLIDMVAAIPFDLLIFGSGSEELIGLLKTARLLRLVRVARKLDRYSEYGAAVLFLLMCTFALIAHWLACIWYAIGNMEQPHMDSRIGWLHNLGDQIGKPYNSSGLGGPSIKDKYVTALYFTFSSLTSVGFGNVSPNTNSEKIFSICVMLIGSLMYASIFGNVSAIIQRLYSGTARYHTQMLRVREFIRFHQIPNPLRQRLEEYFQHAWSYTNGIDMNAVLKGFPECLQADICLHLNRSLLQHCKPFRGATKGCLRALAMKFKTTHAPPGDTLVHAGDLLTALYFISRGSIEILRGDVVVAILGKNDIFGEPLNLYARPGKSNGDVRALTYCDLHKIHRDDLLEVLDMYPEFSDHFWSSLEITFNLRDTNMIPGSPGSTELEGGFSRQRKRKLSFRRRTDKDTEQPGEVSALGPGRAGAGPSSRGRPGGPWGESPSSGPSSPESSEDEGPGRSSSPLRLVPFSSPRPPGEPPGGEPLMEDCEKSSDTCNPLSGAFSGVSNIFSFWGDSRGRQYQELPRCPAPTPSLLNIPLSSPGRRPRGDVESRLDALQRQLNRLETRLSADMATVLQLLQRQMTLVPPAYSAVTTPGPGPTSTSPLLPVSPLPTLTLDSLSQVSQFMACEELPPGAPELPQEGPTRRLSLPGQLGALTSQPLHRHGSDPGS
Sequence of Cytochrome P450 3A4 (P08684 whole entry): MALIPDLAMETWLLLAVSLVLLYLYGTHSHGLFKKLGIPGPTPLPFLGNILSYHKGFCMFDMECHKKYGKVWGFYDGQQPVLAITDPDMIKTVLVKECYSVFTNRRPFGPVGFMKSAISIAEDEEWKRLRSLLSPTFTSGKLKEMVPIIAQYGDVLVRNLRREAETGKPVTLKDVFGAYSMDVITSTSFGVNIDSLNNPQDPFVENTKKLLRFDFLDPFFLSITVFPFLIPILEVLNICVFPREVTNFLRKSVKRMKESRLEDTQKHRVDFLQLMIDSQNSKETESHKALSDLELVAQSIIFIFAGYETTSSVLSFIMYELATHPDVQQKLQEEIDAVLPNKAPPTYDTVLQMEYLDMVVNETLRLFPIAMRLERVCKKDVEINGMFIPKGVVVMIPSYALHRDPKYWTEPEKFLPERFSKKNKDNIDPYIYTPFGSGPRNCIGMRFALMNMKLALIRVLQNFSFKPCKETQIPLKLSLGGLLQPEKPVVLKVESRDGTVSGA
Sequence of Cytochrome P450 2C19 (P33261 whole entry): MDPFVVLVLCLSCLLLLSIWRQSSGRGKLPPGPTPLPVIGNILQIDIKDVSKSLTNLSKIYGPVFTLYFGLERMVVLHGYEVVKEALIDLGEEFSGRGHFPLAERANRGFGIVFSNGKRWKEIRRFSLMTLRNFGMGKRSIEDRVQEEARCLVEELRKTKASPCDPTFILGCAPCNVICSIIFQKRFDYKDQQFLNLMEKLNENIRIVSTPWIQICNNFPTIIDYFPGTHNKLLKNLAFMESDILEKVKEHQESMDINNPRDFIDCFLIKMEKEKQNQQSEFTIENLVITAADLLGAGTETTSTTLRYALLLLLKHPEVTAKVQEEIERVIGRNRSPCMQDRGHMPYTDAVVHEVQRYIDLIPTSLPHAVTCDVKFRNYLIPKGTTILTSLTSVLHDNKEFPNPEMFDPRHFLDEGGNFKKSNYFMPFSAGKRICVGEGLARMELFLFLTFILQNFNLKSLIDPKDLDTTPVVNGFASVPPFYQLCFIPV
Sequence of Histamine H3 receptor (Q9QYN8 whole entry): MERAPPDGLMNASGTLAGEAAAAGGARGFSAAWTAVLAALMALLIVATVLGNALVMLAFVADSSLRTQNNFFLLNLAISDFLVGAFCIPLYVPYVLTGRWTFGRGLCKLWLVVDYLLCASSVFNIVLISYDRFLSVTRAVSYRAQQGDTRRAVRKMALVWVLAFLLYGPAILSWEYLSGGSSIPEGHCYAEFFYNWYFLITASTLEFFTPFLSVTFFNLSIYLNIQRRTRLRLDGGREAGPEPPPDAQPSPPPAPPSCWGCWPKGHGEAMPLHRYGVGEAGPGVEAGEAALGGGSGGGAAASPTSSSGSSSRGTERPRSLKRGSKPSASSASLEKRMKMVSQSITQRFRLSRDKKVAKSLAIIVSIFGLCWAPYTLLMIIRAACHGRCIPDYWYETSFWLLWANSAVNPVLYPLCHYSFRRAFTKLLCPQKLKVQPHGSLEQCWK

Structure (SMILES): Cc1cc(N2CC[C@H](N3CCC[C@@H]3C)C2)ccc1NC(=O)c1cc(F)ccc1C
- logD [1]: 2.09
- metabolised at 20 min, 5 µM [2]: 3%
- IC50 (Cytochrome P450 1A2): > 30 µM
- Tmax [3]: 10.2 min
- half-life [4]: 96 min
- half-life [5]: 216 min
- Kp [6]: 4.7
- IC50 (Cytochrome P450 2C19): > 30 µM
- Cmax [7]: 2000 ng/mL
- Activity (Salmonella typhimurium): Non-toxic
- AUC(0-inf) [8]: 560 ng·h/mL
- IC50 (Cytochrome P450 2B6): > 30 µM
- Cmax [9]: 4820 ng/mL
- IC50 (Cytochrome P450 3A4): > 30 µM
- inhibition at 10 µM (hERG (KCNH2)): 84.3%
- metabolised at 20 min, 5 µM [10]: 20%
- Ki (Histamine H3 receptor): 3 nM
- Activity (Mus musculus [11]): Toxic
- Activity [12]: Non-toxic
- Activity (Mus musculus [13]): Toxic
- Cmax [14]: 4290 ng/mL
- clearance [15]: 60 mL/min/kg
- Tmax [16]: 4.98 min
- Tmax [17]: 1 h
